Measured values reported in ChEMBL document CHEMBL5705897, “Characterization of WZ4003 and HTH-01-015 as selective inhibitors of the LKB1-tumour-suppressor-activated NUAK kinases” (Biochem J, 2014).
Activity calls are given as the source filed them. No cut-off for these calls is given here.

Experiments:
[1] = molecular target: Ephrin type-B receptor 4 (Homo sapiens) (UniProt P54760); experiment: Inhibition of recombinant human N-terminal His6-tagged EPHB4 (561 to 987 residues) expressed in baculovirus infected Sf21 cells assessed as remaining activity at 1 uM using Poly (Glu,Tyr) as substrate incubated for 30 mins in presence of [gamma-33P]ATP by filter binding method relative to control
Chain of Ephrin type-B receptor 4 (Homo sapiens) (P54760 whole entry, the tested form may be a part): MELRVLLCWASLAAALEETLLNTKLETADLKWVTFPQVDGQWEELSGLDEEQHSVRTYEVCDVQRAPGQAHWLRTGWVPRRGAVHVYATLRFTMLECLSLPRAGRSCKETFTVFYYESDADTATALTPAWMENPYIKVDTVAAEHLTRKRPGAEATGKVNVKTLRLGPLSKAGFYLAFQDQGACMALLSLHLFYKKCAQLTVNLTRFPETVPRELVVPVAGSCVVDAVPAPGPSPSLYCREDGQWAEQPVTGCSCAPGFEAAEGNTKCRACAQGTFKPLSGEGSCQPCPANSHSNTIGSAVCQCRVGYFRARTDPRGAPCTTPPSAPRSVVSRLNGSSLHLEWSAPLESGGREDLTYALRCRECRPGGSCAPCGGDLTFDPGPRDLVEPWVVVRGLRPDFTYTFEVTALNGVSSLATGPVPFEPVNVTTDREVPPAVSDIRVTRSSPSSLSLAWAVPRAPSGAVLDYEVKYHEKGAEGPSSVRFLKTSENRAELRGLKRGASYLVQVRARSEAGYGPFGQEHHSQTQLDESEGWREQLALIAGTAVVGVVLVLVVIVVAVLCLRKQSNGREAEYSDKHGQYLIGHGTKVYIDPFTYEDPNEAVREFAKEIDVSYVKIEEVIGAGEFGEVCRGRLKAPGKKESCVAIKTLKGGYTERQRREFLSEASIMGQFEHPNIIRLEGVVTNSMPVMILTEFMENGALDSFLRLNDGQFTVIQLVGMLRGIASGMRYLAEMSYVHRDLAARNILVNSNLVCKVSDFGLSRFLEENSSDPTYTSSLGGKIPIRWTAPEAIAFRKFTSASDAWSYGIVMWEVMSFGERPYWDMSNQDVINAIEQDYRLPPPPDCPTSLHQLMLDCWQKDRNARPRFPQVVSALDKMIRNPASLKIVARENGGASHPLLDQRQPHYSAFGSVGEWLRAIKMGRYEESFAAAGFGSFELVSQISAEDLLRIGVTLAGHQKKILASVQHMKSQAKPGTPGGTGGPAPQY
Method in brief: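 Run within a 140-kinase specificity panel at the International Centre for Protein Kinase Profiling. Compounds were dissolved in DMSO and tested in vitro at 0.1 or 1 μM. Activity is expressed as percentage of kinase activity in DMSO control reactions, as the mean ± S.D. of triplicate reactions.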

[2] = tested on: U2OS; experiment: Inhibition of cell invasion in human U2OS cells at 10 uM incubated for 16 hrs by matrigel based transwell assay; type: functional
Method in brief: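 Growth-factor-reduced Matrigel Transwell invasion: U2OS cells serum-deprived 2 h, detached, 2.5×10^5 cells in DMEM/1% BSA added to upper chambers in triplicate, DMEM/10% FBS as chemoattractant below; 16 h at 37 °C, 5% CO2 with or without 10 μM inhibitor in both compartments; cells on lower filter face fixed, stained, imaged ×10 and counted; mean ± S.D.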

[3] = molecular target: Calcium/calmodulin-dependent protein kinase type 1 (Homo sapiens) (UniProt Q14012); experiment: Inhibition of recombinant human N-terminal GST-tagged CAMK1alpha (2 to 369 residues) expressed in Escherichia coli assessed as remaining activity at 1 uM using YLRRRLSDSNF as substrate incubated for 30 mins in presence of [gamma-33P]ATP by filter binding method relative to control
Chain of Calcium/calmodulin-dependent protein kinase type 1 (Homo sapiens) (Q14012 whole entry, looked up, the tested form may be a part): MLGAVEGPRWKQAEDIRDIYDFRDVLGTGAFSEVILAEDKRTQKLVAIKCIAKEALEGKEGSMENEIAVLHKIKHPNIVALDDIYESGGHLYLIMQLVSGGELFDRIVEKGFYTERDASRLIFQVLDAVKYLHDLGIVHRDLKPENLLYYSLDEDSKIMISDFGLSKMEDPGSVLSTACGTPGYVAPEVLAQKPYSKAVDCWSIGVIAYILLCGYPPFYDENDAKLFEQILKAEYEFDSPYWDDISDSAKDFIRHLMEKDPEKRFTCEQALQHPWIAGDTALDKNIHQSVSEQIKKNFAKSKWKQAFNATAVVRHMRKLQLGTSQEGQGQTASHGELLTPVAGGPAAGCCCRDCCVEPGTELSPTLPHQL
Method in brief: (§1)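 Screened at the International Centre for Protein Kinase Profiling against a 140-kinase panel, with inhibitor at 0.1 or 1 μM; activity expressed as percentage of DMSO control reactions, mean of triplicate reactions.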

[4] = molecular target: T1, Aurora kinase A (Homo sapiens) (UniProt O14965); experiment: Inhibition of recombinant human N-terminal […] Aurora A (2 to 403 residues) expressed in Escherichia coli assessed as remaining activity at 1 uM using LRRLSLGLRRLSLGLRRLSLGLRRLSLG as substrate incubated for 30 mins in presence of [gamma-33P]ATP by filter binding method relative to control; method in brief: as §1
T1 sequence (whole entry): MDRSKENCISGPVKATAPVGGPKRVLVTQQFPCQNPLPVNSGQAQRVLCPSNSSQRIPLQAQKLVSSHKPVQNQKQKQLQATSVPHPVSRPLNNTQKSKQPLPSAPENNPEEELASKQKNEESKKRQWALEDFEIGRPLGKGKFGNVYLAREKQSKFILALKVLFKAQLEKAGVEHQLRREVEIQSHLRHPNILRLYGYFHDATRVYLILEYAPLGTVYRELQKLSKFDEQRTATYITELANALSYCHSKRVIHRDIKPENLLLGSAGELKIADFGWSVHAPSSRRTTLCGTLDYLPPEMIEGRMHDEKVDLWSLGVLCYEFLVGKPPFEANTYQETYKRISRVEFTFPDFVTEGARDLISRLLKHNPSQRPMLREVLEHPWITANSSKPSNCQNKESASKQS

Structure (SMILES): CCC(=O)Nc1cccc(Oc2nc(Nc3ccc(N4CCN(C)CC4)cc3OC)ncc2Cl)c1
- Activity [1]: 83%
- inhibition [2]: Active
- Activity [3]: 81%
- Activity [4]: 75%
